In ChEMBL document CHEMBL1275360, “1-Bromo-3-(1',1'-dimethylalkyl)-1-deoxy-Δ(8)-tetrahydrocannabinols: New selective ligands for the cannabinoid CB(2) receptor” (Bioorg Med Chem, 2010):

Key:
[1] = Selectivity ratio of IC50 for CB1 receptor in Sprague-Dawley rat brain membranes to IC50 for human CB2 receptor; type: cell membranes; settings: Membrane
Cannabinoid receptor 2 [2] = molecular target: T1, Cannabinoid receptor 2 (Homo sapiens, UniProt P34972); assay: Agonist activity at human CB2 receptor expressed in CHO cells assessed as stimulation of [35S]GTPgammaS binding after 1.5 hrs by liquid scintillation spectrophotometry relative to CP-55940; type: functional, cell-based
T1 sequence (P34972 whole entry): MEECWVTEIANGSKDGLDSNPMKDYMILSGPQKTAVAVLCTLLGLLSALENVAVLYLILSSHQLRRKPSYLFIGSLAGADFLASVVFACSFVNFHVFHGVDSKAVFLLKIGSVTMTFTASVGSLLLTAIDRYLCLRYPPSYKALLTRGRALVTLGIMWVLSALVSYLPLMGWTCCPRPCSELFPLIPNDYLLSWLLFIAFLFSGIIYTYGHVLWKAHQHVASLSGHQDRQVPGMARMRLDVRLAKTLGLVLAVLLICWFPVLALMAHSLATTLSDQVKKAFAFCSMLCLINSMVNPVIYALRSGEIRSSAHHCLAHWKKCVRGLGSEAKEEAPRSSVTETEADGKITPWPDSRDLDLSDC
Procedure, shortened: (§1)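 Membranes from CB2-CHO cells grown in DMEM/Ham F-12 with G418 and 5% fetal calf serum. Reactions used 10 μg membrane protein with 10 μM GDP, 0.1 nM radiolabelled GTPγS, 1 mg/mL BSA and varied drug concentrations in NaCl/EGTA Tris buffer pH 7.4, for 1.5 hr at 30°C. Nonspecific binding (unlabeled GTPγS) subtracted; filtration, scintillation counting. Nonlinear regression; Emax relative to 3 μM CP-55,940; mean ± SEM, ≥3 experiments in triplicate.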

Cannabinoid receptor 1 [3] = molecular target: Cannabinoid receptor 1 (Rattus norvegicus, UniProt P20272); assay: Displacement of [3H]CP-55940 from CB1 receptor in Sprague-Dawley rat brain membranes after 1 hr by liquid scintillation spectrophotometry; type: cell membranes, Membrane
Chain of Cannabinoid receptor 1 (Rattus norvegicus, UniProt P20272) (P20272 whole entry): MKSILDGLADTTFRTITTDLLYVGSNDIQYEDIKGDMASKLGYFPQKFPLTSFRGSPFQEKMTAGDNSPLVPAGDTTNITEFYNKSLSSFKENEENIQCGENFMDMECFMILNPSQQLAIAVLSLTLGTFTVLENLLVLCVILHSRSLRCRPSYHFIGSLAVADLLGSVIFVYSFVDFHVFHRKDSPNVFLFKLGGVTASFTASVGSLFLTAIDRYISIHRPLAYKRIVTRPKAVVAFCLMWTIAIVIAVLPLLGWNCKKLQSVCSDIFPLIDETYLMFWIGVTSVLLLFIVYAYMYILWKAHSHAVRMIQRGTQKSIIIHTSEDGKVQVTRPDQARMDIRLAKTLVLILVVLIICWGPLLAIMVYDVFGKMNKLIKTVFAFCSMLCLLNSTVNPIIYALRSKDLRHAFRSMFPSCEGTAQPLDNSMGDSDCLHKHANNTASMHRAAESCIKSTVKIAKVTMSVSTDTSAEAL
Procedure, shortened: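 Membranes from whole rat brain (CB1) or human CB2-expressing CHO cells (CB2) were incubated 1 hr at 30°C with 1 nM [3H]CP-55,940 and six competitor concentrations (0.1 nM–10 μM). Buffer contained 5 mg/ml BSA, ethanol ≤0.4%. Nonspecific binding was defined with 1 μM CP-55,940. Separation on polyethyleneimine-treated GF/B filters, then scintillation counting. IC50 from log-linear regression, Ki via Cheng-Prusoff; triplicate, 3–6 repeats.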

Cannabinoid receptor 2 [4] = molecular target: T1, Cannabinoid receptor 2; assay: Displacement of [3H]CP-55940 from human CB2 receptor expressed in CHO cells after 1 hr by liquid scintillation spectrophotometry; type: cell-based
Cannabinoid receptor 2 [5] = molecular target: T1, Cannabinoid receptor 2; assay: Agonist activity at human CB2 receptor expressed in CHO cells assessed as stimulation of [35S]GTPgammaS binding after 1.5 hrs by liquid scintillation spectrophotometry; type: functional, cell-based; procedure, shortened: as §1
Cannabinoid receptor 1 [6] = molecular target: Cannabinoid receptor 1 (Homo sapiens, UniProt P21554); assay: Binding affinity to CB1 receptor
Chain of Cannabinoid receptor 1 (Homo sapiens, UniProt P21554) (P21554 whole entry): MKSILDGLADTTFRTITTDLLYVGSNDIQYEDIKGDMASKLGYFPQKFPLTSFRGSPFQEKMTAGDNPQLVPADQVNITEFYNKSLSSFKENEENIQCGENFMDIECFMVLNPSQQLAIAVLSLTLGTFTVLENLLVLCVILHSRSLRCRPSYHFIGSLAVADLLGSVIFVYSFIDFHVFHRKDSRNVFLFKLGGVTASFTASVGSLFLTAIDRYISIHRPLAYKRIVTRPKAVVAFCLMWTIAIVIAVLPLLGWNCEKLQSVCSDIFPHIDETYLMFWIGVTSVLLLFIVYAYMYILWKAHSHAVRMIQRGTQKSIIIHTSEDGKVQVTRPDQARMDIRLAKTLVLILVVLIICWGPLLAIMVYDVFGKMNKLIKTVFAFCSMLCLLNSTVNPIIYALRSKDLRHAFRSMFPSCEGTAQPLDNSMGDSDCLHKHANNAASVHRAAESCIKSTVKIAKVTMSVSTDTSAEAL

Cannabinoid receptor 2 [7] = molecular target: T1, Cannabinoid receptor 2; assay: Binding affinity to CB2 receptor

Structure (SMILES)	Ratio Ki [1]	Emax (Cannabinoid receptor 2 [2]) [%]	Ki (Cannabinoid receptor 1 [3]) [nM]	Ki (Cannabinoid receptor 2 [4]) [nM]	EC50 (Cannabinoid receptor 2 [5]) [nM]	Ki (Cannabinoid receptor 1 [6]) [nM]	Ki (Cannabinoid receptor 2 [7]) [nM]
CCCCCCC(C)(C)c1cc(Br)c2c(c1)OC(C)(C)[C@@H]1CC=C(C)C[C@@H]21	27	91	562	34	15		
CCCCCCC(C)(C)c1ccc2c(c1)OC(C)(C)[C@@H]1CC=C(CO)C[C@@H]21						1.2	0.032
CCCCCC(C)(C)c1cc(Br)c2c(c1)OC(C)(C)[C@@H]1CC=C(C)C[C@@H]21	52	92.3	1440	28	28.6		
CCCCC(C)(C)c1cc(Br)c2c(c1)OC(C)(C)[C@@H]1CC=C(C)C[C@@H]21	16		1140	71			
CCCCCCC(C)(C)c1ccc2c(c1)OC(C)(C)[C@@H]1CC=C(C)C[C@@H]21						23	2.9
CCCC(C)(C)c1ccc2c(c1)OC(C)(C)[C@@H]1CC=C(C)C[C@@H]21	294	112	677		4		
CCCC(C)(C)c1cc(Br)c2c(c1)OC(C)(C)[C@@H]1CC=C(C)C[C@@H]21	38		> 10000	265			
CCCCCc1cc(Br)c2c(c1)OC(C)(C)[C@@H]1CC=C(C)C[C@@H]21	18		> 10000	555			
